RGS4 pot: potentiators or activators of RGS4. HEK293 M3R/inducible RGS4, carbachol calcium flux Fluo4; hits give low values. B-score at 10 µM. 310,000 tested, 0.92% active;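 active = B-score of the integrated calcium signal more than 4 SD below the library mean, with starting fluorescence not abnormally high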;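 also: negative B-score means reduced calcium response which marks RGS4 activation or potentiation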
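System: HEK293 FlpIn-TREx cells, stable M3R, doxycycline-inducible RGS4. Timing: overnight RGS4 induction, 30 min dye load 37 °C, 20 min compound RT. Also added: carbachol, ECmax concentration. Measured by: Fluo4 fluorescence kinetic imaging of calcium. Evaluation: integrated calcium ratio converted to B score.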
RGS4 inh: inhibitors of human RGS4; HEK293 M3R/RGS4 inducible, Fluo-4 calcium flux; hits give high values; triggered by carbachol at its EC20; AID 463165; 310,000 tested, 0.45% active; P49798; B-score at 10 µM;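 active = B-score, a plate-corrected calcium signal, over three deviations above library mean, with baseline fluorescence within five deviations of library mean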;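 also: RGS4 expression induced by doxycycline in cells with stable M3 receptor; B-score is computed from the integrated fluorescence ratio over baseline after carbachol; higher B-score means a larger calcium signal and so more RGS4 inhibition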
Target sequence (P49798 whole entry, looked up): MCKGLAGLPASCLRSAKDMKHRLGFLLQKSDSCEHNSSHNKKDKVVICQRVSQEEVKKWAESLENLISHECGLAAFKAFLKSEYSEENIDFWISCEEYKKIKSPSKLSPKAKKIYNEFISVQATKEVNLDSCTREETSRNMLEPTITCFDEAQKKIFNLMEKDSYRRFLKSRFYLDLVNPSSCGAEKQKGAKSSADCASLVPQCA
MrgX1 antagonist: antagonists of human MrgX1 receptor; Q96LB2; MRGX1-HEK293 calcium flux, Fluo-4, BAM8-22 antagonism; hits give low values; B-score at 10 µM; 310,000 tested, 1.3% active; AID 588676;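 active = calcium-response B-score plate-corrected more than 3 library SD below zero, starting fluorescence within 5 deviations, no agonist response on first addition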;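 also: peak minus trough fluorescence over baseline after final BAM8-22 challenge near maximal dose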
Target sequence (Q96LB2 whole entry, looked up): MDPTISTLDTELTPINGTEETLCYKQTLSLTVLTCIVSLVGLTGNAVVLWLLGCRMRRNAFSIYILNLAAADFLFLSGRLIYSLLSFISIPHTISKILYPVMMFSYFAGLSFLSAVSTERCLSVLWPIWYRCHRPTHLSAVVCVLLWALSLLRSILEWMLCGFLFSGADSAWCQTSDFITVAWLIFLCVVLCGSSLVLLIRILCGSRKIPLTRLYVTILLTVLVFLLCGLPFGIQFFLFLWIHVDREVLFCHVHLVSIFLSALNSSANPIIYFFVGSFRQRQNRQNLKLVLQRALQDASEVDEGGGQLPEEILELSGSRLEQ
MrgX1 PAM: allosterically activates human MrgX1 receptor signaling. B-score at 10 µM. 310,000 tested, 0.63% active. Q96LB2. MrgX1-HEK293, Fluo-4 calcium flux, FDSS; hits give high values. AID 588675;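 active = plate-corrected calcium response at least 3 library SD above typical, normal starting fluorescence, not activating the receptor alone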;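 also: compound read alongside a low EC10 to EC30 dose of BAM8-22 agonist; peak minus trough fluorescence over baseline measured at the second addition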
MrgX1 agonist: agonists of human MrgX1 receptor; 310,000 tested, 0.44% active; MrgX1-HEK293 cells, Fluo-4 calcium fluorescence, agonist mode; hits give high values; B-score at 10 µM; Q96LB2;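 active = calcium response B-score plate-corrected fluorescence ratio at least 3 library SD, with starting fluorescence B-score inside 5 SD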
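Test system: Stable human MrgX1 HEK293 cell line | Schedule: Overnight plating before 1 h dye loading | Read-out basis: Baseline-normalised fluorescence change ratio, B-scored | Detection: Kinetic calcium dye fluorescence, Fluo-4 NW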
Numbers stand for hits. Shown are actives, neighbours in structure and some others; about 3.5% of the full set was active somewhere.

`N#C/C(=C(/O)CCl)c1nc(-c2ccccc2)cs1` gave RGS4 pot inactive, RGS4 inh inactive, MrgX1 antagonist -6.1, MrgX1 PAM inactive and MrgX1 agonist inactive.
For COCCCN1C(=O)C(=O)/C(=C(/O)c2ccc(S(=O)(=O)N3CCCCC3)cc2)C1c1ccc(O)cc1 (stereo unspecified) the results were RGS4 pot inactive, RGS4 inh inactive, MrgX1 antagonist inactive, MrgX1 PAM inactive and MrgX1 agonist inactive.
Screening O=C(CCN1CCN(c2ccc([N+](=O)[O-])cc2)CC1)c1ccc(Cl)cc1 returned RGS4 pot inactive, RGS4 inh inactive, MrgX1 antagonist inactive, MrgX1 PAM inactive and MrgX1 agonist inactive.
`CCN(CC(=O)Nc1c(F)cccc1F)C(=O)c1ccc(N2CCCCC2)c([N+](=O)[O-])c1` gave RGS4 pot inactive, RGS4 inh inactive, MrgX1 antagonist -4.64, MrgX1 PAM inactive and MrgX1 agonist inactive.
For O=C(c1ccccc1[N+](=O)[O-])N1N=C(c2ccccc2)CC1(O)C(F)(F)F (stereo unspecified) the results were RGS4 pot -9.3, RGS4 inh inactive, MrgX1 antagonist inactive, MrgX1 PAM inactive and MrgX1 agonist inactive.
CN1CCC(=O)N([C@H](CN=[N+]=[N-])Cc2ccccc2)CC1 was read as RGS4 pot inactive, RGS4 inh inactive, MrgX1 antagonist inactive, MrgX1 PAM inactive and MrgX1 agonist inactive.
`Cc1ccc2nc(N(CCCN(C)C)C(=O)c3cc(-c4cccs4)nc4ccccc34)sc2c1` gave RGS4 pot -7.8, RGS4 inh inactive, MrgX1 antagonist inactive, MrgX1 PAM inactive and MrgX1 agonist inactive.
Cc1cc(C)c(C#N)c(SCc2c(F)cccc2[N+](=O)[O-])n1 was read as RGS4 pot inactive, RGS4 inh inactive, MrgX1 antagonist -5.7, MrgX1 PAM inactive and MrgX1 agonist inactive.
`CCOC(=O)c1ccc(N2Cc3ccccc3C2=N)cc1` gave RGS4 pot -7.3, RGS4 inh inactive, MrgX1 antagonist inactive, MrgX1 PAM inactive and MrgX1 agonist inactive.
`Cc1cc(C)nc(NS(=O)(=O)c2ccc(NC(=O)C3(c4ccccc4)CCCC3)cc2)n1` gave RGS4 pot inactive, RGS4 inh inactive, MrgX1 antagonist inactive, MrgX1 PAM inactive and MrgX1 agonist inactive.
For CC(Cc1ccc(Cl)cc1)N1CCC(n2nccc2NC(=O)C2CCCC2)CC1 (stereo unspecified) the results were RGS4 pot inactive, RGS4 inh inactive, MrgX1 antagonist inactive, MrgX1 PAM inactive and MrgX1 agonist inactive.
COc1ccc(C(=O)/C=C/c2ccc(O)cc2)cc1 was read as RGS4 pot inactive, RGS4 inh inactive, MrgX1 antagonist inactive, MrgX1 PAM inactive and MrgX1 agonist inactive.
`COc1ccc(-n2c(=S)[nH]c3cc(C(=O)N4CCN(c5ccccc5)CC4)ccc3c2=O)cc1` gave RGS4 pot inactive, RGS4 inh inactive, MrgX1 antagonist inactive, MrgX1 PAM inactive and MrgX1 agonist inactive.
Screening O=C1N/C(=C\c2ccc(N3CCOCC3)c(F)c2)C(=O)N1Cc1ccccc1 returned RGS4 pot inactive, RGS4 inh inactive, MrgX1 antagonist -8.6, MrgX1 PAM inactive and MrgX1 agonist inactive.
CC1(C)Cc2c(C#N)c(NC3CCCCC3)nc(-c3ccco3)c2CO1 was read as RGS4 pot inactive, RGS4 inh inactive, MrgX1 antagonist inactive, MrgX1 PAM inactive and MrgX1 agonist 29.4.
For Cc1ccc(C(=O)N2CCC(C(=O)c3c(C)cc(C)cc3C)CC2)cc1 the results were RGS4 pot inactive, RGS4 inh inactive, MrgX1 antagonist inactive, MrgX1 PAM inactive and MrgX1 agonist inactive.
Cc1ccccc1N=C(NOCc1ccc(Cl)cc1Cl)c1nonc1N was read as RGS4 pot -7.3, RGS4 inh inactive, MrgX1 antagonist inactive, MrgX1 PAM inactive and MrgX1 agonist inactive.
`COc1ccc(OC)c(NC(=O)Cc2coc3ccc(C)cc23)c1` gave RGS4 pot inactive, RGS4 inh inactive, MrgX1 antagonist inactive, MrgX1 PAM inactive and MrgX1 agonist inactive.
Screening Cc1cccc(CCNC(=O)c2cc(S(=O)(=O)N3CCCCC3)c[nH]2)c1 returned RGS4 pot inactive, RGS4 inh inactive, MrgX1 antagonist inactive, MrgX1 PAM inactive and MrgX1 agonist inactive.
`CSc1nc(NCC(C)C)c2c3c(sc2n1)CN(C)CC3` gave RGS4 pot -7.4, RGS4 inh inactive, MrgX1 antagonist inactive, MrgX1 PAM inactive and MrgX1 agonist inactive.
CN(CC(=O)Nc1cccc(F)c1)C(=O)c1ccc(N2CCOCC2)c([N+](=O)[O-])c1 was read as RGS4 pot inactive, RGS4 inh inactive, MrgX1 antagonist inactive, MrgX1 PAM inactive and MrgX1 agonist inactive.
NC(=O)c1ccc(N2CCCCCC2)c([N+](=O)[O-])c1 was read as RGS4 pot inactive, RGS4 inh inactive, MrgX1 antagonist -5.65, MrgX1 PAM inactive and MrgX1 agonist inactive.
`COc1ccc(/C=C2/C(=O)ON=C2C)cc1Cl` gave RGS4 pot inactive, RGS4 inh inactive, MrgX1 antagonist inactive, MrgX1 PAM inactive and MrgX1 agonist inactive.
For Cc1csc(NC(=O)c2ccc3nc[nH]c3c2)n1 the results were RGS4 pot inactive, RGS4 inh inactive, MrgX1 antagonist inactive, MrgX1 PAM inactive and MrgX1 agonist inactive.
`O=C(CSCc1cccc(Br)c1)N/N=C/c1ccc2c(c1)OCO2` gave RGS4 pot inactive, RGS4 inh inactive, MrgX1 antagonist -5.4, MrgX1 PAM inactive and MrgX1 agonist inactive.
`COC(=O)/C(=C/c1cn(C)c2ccccc12)[N+](=O)[O-]` gave RGS4 pot inactive and RGS4 inh 12.
For Cc1ccc(-c2nc(N)s[n+]2-c2ccccc2)cc1 the results were RGS4 pot -9.8, RGS4 inh inactive, MrgX1 antagonist inactive, MrgX1 PAM inactive and MrgX1 agonist inactive.
For CN(C)CCNC(=O)Cn1ccc2cc(S(=O)(=O)N3CCCCC3)ccc21 the results were RGS4 pot inactive, RGS4 inh inactive, MrgX1 antagonist inactive, MrgX1 PAM inactive and MrgX1 agonist inactive.
`CC1=[N+](C)N(c2ccccc2)C(=O)C1N=C/C=C/c1ccccc1` (stereo unspecified) gave RGS4 pot -7.5, RGS4 inh inactive, MrgX1 antagonist inactive, MrgX1 PAM inactive and MrgX1 agonist inactive.
For CCOC(=O)C1(CCOc2ccccc2)CCN(Cc2ccc(OC)c(COC)c2)CC1 the results were RGS4 pot inactive, RGS4 inh inactive, MrgX1 antagonist -4.68, MrgX1 PAM inactive and MrgX1 agonist inactive.
For COc1ccccc1NC(=O)CC12CC3CC(CC(Br)(C3)C1)C2 the results were RGS4 pot inactive, RGS4 inh inactive, MrgX1 antagonist inactive, MrgX1 PAM inactive and MrgX1 agonist inactive.
Screening O=C(CN1C(=O)NC2(CCCC2)C1=O)NCCC1=CCCCC1 returned RGS4 pot -7.3, RGS4 inh inactive, MrgX1 antagonist inactive, MrgX1 PAM inactive and MrgX1 agonist inactive.
Screening CS(=O)Cc1cc(Sc2ccccc2)nc(-c2ccncc2)n1 (stereo unspecified) returned RGS4 pot inactive, RGS4 inh inactive, MrgX1 antagonist inactive, MrgX1 PAM inactive and MrgX1 agonist inactive.
